SENP1 FRET inh: human SENP1 catalytic domain inhibitors, primary screen, biochemical, FRET, uHTS | Sentrin-specific protease 1 (Homo sapiens), Q9P0U3 | recombinant SENP1 catalytic domain, CyPet-SUMO1-YPet FRET cleavage | inhibition, % at 10 µM | actives 0.21% (n = 360,000);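 active = inhibition at least 30% at 10 µM, raw YFP signal under a set limit, fluorescence ratio 0.5 to 1.5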;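 also: 0% = enzyme with DMSO and 100% = no enzyme wells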
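Compound: 10 µM single point, 0.5% DMSO; Test system: hSENP1 catalytic domain, recombinant; Timing: 50 min reaction at room temperature; Technique: FRET, CFP and YFP emission; Control set: no-enzyme wells low, DMSO-plus-enzyme wells high control.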
SENP8 block-1: SENP8 protease inhibitors, primary screen, biochemical, luminescence. Sentrin-specific protease 8 (Homo sapiens), Q96LD8. purified SENP8, Z-RLRGG-aminoluciferin cleavage. inhibition, % at 10 µM. actives 1.2% (n = 330,000). AID 2540, 2010; in the data active = inhibition above about 50%
Target sequence (Q96LD8 whole entry, looked up): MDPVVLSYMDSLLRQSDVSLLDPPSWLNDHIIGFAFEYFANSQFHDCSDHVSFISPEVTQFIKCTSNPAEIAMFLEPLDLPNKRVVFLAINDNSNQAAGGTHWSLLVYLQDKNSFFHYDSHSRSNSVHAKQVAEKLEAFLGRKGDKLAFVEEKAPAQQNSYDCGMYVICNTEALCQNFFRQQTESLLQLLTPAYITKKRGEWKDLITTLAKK
SENP6 inh: SENP6 protease inhibitors, primary screen, biochemical, luminescence, uHTS; Recombinant SENP6 catalytic domain, aminoluciferin luminescence; actives 1.8% (n = 330,000); Sentrin-specific protease 6 (Homo sapiens), Q9GZR1; inhibition, % at 10 µM;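 active = inhibition above about 50% at the single tested dose, limit read from the data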;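 also: plate controls were DMSO wells with enzyme for no effect and DMSO wells lacking enzyme for full effect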
SENP7 block: SENP7 protease inhibitors, primary screen, biochemical, luminescence, uHTS. recombinant SENP7, Z-RLRGG-aminoluciferin luminescence, 40 min. actives 1.5% (n = 330,000). inhibition, % at 5 µM. AID 434973, 2010;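 active = inhibition above about 50% at the single test dose, limit read from the data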;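 also: plate controls were DMSO with enzyme for no effect and no enzyme buffer wells for full effect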
SENP8 block-2: human SENP8 protease inhibitors, primary screen, biochemical, fluorescence, Nedd8 protein substrate, uHTS. actives 0.64% (n = 360,000). Sentrin-specific protease 8 (Homo sapiens), Q96LD8. AID 602440, 2012. inhibition, % at 20 µM. recombinant SENP8; in the data active = inhibition mostly above about 40%, no sharp cut-off; inactive = mostly below about 27%
SENP8 conf: SENP8 protease inhibitors, retest, confirmation, biochemical, luminescence, single concentration | actives 40% (n = 6,200) | inhibition, % at 12.5 µM | shares compounds with SENP7 block | Recombinant SENP8, Z-RLRGG-aminoluciferin luminescence, 60 min | AID 488912, 2010;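 active = mean inhibition across replicates above about 50%, limit read from the data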
SENP6 conf: SENP6 protease inhibitors, confirmation, biochemical, luminescence, single concentration; recombinant SENP6, Z-RLRGG-aminoluciferin luminescence; inhibition, % at 12.5 µM; shares compounds with SENP7 block; AID 488915, 2010; actives 58% (n = 6,200)
SENP7 confirm: SENP7 protease inhibitors, retest, confirmation, biochemical, luminescence, single concentration | inhibition, % at 12.5 µM | AID 488917, 2010 | shares compounds with SENP7 block | recombinant SENP7, Z-RLRGG-aminoluciferin luminescence, 40 min | actives 69% (n = 6,200)
Casp3 select: caspase-3 protease inhibitors, confirmation, selectivity assay for SENP inhibitor project, biochemical, single concentration | actives 60% (n = 6,200) | shares compounds with SENP7 block | purified caspase-3, Z-DEVD-aminoluciferin luminescence, 60 min | AID 488918, 2010 | inhibition, % at 12.5 µM;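 active = mean inhibition above about 50%, limit read from the data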;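 also: plate controls were enzyme with DMSO for no effect and wells without caspase-3 for full effect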
Target sequence (P42574 28-227 limits assumed): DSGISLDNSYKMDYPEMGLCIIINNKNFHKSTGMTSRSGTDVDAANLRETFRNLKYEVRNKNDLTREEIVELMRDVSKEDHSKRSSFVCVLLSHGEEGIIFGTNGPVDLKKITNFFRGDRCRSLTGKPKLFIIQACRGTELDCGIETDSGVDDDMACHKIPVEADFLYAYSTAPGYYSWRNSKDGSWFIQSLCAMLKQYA
Luc interf: counter-screen for SENP inhibitors: luminescence interference | shares compounds with SENP7 block | Pre-incubated SENP8/Z-RLRGG-aminoluciferin, luciferase luminescence interference | inhibition, % at 12.5 µM | actives 39% (n = 6,200) | AID 488919;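 active = mean inhibition above about 50% when retested at one dose, limit read from the data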;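 also: plate controls were DMSO wells with completed reaction for no effect and substrate without enzyme for full effect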
An asterisk follows results filed as active; nt = no result given. Compounds with a hit are over-represented: about 2.5% of the library has one in this group of screens.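 The calls were made as follows, unless noted: active = mean inhibition above about 50% in the one-dose retest (limit read from the data); inactive = the rest.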

SMILES	SENP1 FRET inh	SENP8 block-1	SENP6 inh	SENP7 block	SENP8 block-2	SENP8 conf	SENP6 conf	SENP7 confirm	Casp3 select	Luc interf
COCc1c(C(=O)NCC(c2ccco2)N2CCCC2)oc2ccccc12 (centres undefined)	-4	nt	nt	nt	-2	nt	nt	nt	nt	nt
O=C(Nc1ccccc1)Nc1ccccc1Br	3	73*	59*	81*	24	6	82*	96*	78*	45
COc1cccc(-c2ccc(-c3noc(-c4cccs4)n3)c(OC)n2)c1	0	3	-23	-3	-464	nt	nt	nt	nt	nt
O=C(CCCc1ccccc1)Nc1cccc(C(=O)O)c1	1	82*	89*	93*	8	93*	93*	100*	50	92*
Cc1cn2c(nc1=O)OC1CC2OC1CO (centres undefined)	7	-6	3	-13	25	nt	nt	nt	nt	nt
Cc1ccc(CNC(=O)C2CCC(=O)N(CCCN3CCOCC3)C2)cc1 (centres undefined)	3	-4	1	-5	-1	nt	nt	nt	nt	nt
O=C(NCc1cc2ccccc2[nH]1)C1CCC(=O)N(CCCN2CCCC2=O)C1 (centres undefined)	-35	2	-4	4	-45	nt	nt	nt	nt	nt
Cc1ccc([C@@H]2C[C@H]3CN(Cc4cccc(Cl)c4)C(=O)[C@]34CCCN24)o1	1	4	64*	-5	1	-14	-11	-11	-6	-11
CC(=O)Nc1ccc(N=Cc2c(O)c(C(=O)Nc3ccccc3)cc3ccccc23)cc1	nt	72*	45	30	nt	21	16	20	14	11
COc1ccc2c(CC(=O)N3CCc4ccccc43)coc2c1	-6	72*	85*	85*	-3	81*	81*	93*	81*	61*
Fc1ccc2cnc(-c3cccnc3)cc2c1	2	-6	2	5	6	nt	nt	nt	nt	nt
O=C(NC1(O)C(=O)c2ccccc2C1=O)c1ccc(C(F)(F)F)cc1	3	67*	74*	80*	81*	79*	91*	84*	8	6
Nc1[nH]c(C(=O)c2ccccc2)c(-c2ccncc2)c1C(=O)NCc1ccc(Cl)cc1	-2	nt	nt	nt	6	nt	nt	nt	nt	nt
Cc1ccnc2ccc(SC(F)(F)F)cc12	0	-8	-7	-2	8	nt	nt	nt	nt	nt
NC(=O)COC(=O)CC12CC3CC(CC(Br)(C3)C1)C2	0	0	-9	4	7	nt	nt	nt	nt	nt
CCOc1c(Cl)cc(C(=O)Nc2cccc(C(=O)O)c2)cc1Cl	0	92*	95*	88*	5	95*	96*	101*	54*	96*
CCN(CC)c1ccc(N=Nc2nn(C)c(C)c2[N+](=O)[O-])cc1	4	54*	78*	63*	38	-17	-7	19	10	-2
CCCCNc1c(-c2ccc(SC(C)CC)cc2)nc2ccccn12 (centres undefined)	-31	74*	97*	83*	-451	73*	64*	94*	82*	83*

From PubChem
